14 molecules from PubChem BioAssay can be followed below.

SMILES strings stand for the structures. Calls of active or inactive are those of the source.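 The calls were made as follows, unless noted: active = NADPH fluorescence slope more negative than the mean of all samples by about 3 SD, 99.7% confidence; inactive = the rest.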

Experiment [1] can be described thus: inhibitors of TNFa-induced NFkB p65 translocation, primary screen, imaging, HUVEC, MLSMR starter and 10KST1 sets (AID 438;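 active = inhibition above 20% together with a positive visual image hit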;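 also: compound added about 3h40 before a 20 min TNFalpha stimulation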;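 as to inhibition: signal is the nuclear over cytoplasmic p65 intensity ratio per well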). Conditions: HUVEC TNFa-induced p65 nuclear translocation; cell count: measured here: nuclei count (cytotoxicity indicator), at 2.08 µM; inhibition: at 2 µM, stronger effect = higher value, 0% TNFa-plus-vehicle, 100% no-TNFa wells.
Experiment [2] can be described thus: reduction of polyQ htt aggregates in cells – imaging, exon1htt(103Q)mCFP cells, high-content imaging, primary screen (AID 483;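 active = visual image review flags a hit and inhibition of aggregation exceeds 20%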;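 also: compound exposure lasted 3 days before fixation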;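 as to nuclei count: percent of the per-plate median nuclei count of sample wells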). Conditions: exon1htt(103Q)mCFP cell line, aggregate imaging, at 2 µM; inhibition of aggregation: stronger effect = higher value; nuclei count: measured here: cell count, toxicity.
The nature of experiment [3]: endothelial E-selectin expression blockers – imaging, HUVEC, immunofluorescence, MLSMR starter and 10KST1 sets, primary screen (AID 487;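 active = visually confirmed hit in the image check and inhibition above 20%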;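 as to inhibition: signal is fraction of cell area covered by stained E-selectin grains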;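 as to nuclei count: 100% = median nuclei count of all wells on the same plate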). Conditions: HUVEC TNFalpha-induced E-selectin immunofluorescence imaging, at 2 µM; inhibition: stronger effect = higher value; nuclei count: measured here: cell number, toxicity.
Experiment [4] addresses Voltage-gated potassium channel subunit beta-2 (Rattus norvegicus) (UniProt P62483). The experiment in a line: inhibitors of rat Kvbeta2 reductase activity – biochemical, NADPH fluorescence, primary screen (AID 622;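 active = fluorescence slope higher than the sample average by over 3 SD, cut at about -0.22 in these data, passing the limit was not always enough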;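 also: slope of raw intensity against log time taken from 70 to 1610 s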). Conditions: recombinant KvBeta, 4-cyanobenzaldehyde reduction, at 10 µM, stronger effect = higher value.
For experiment [5] the target is unchanged. The experiment in a line: enhancers of rat Kvbeta2 NADPH turnover – biochemical, NADPH fluorescence, primary screen (AID 623).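 Also: fluorescence intensity change per second fitted from 20 to 320 s.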 Conditions: Recombinant KvBeta, NADPH fluorescence decrease slope, 10 min; at 10 µM; stronger effect = lower value.
Experiment [6] concerns the target Muscarinic acetylcholine receptor M4 (Homo sapiens) (UniProt P08173). The experiment in a line: M4-linked GIRK flux change, two-sided – cell-based, HEK293 M4/GIRK, thallium flux, BTC-AM, M4 allosteric agonist project, primary screen (AID 625;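 active = fluorescence slope after compound addition differing from the mean of all tested samples at 99.7% confidence, mostly higher but some lower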;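 also: thallium influx through GIRK channels coupled to M4 in HEK293 cells with BTC-AM dye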). Conditions: at 10 µM, actives lie on both sides. The procedure, abridged:
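Material: HEK293 cells with M4 receptor and GIRK channels; Times: cells overnight at 37 °C, BTC-AM loading 1 h, reads 2 min total; Technique: kinetic BTC-AM fluorescence sampled at 1 Hz, 10 s pre-addition baseline; Read-out basis: slope over 15–24 s of trace normalized to starting intensity; Controls: carbachol positive, DMSO negative.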

Experiment [7] in a line: blockers of RIG-like receptor reporter activation – cell-based, Sendai virus stimulus, luciferase, 10K MLSCN set, TLR/RLR signaling modifier project, primary screen (AID 602276;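 active = inhibition at or above 50% at 10 µM; inactive = inhibition below 50%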;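 also: firefly luciferase from ISG56 promoter only with Renilla not read in this screen; 0% = Sendai virus plus DMSO and 100% = medium plus DMSO without virus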). Conditions: HEK293 RL24 IRF3 luciferase reporter, at 10 µM, stronger effect = higher value. (Reporter assays use an easily measured gene product as a stand-in for the process of interest.)
Experiment [8] can be described thus: TLR3 IRF3 reporter activation blockers – cell-based, poly I:C stimulus, luciferase, 10K MLSCN set, primary screen (AID 602277;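 active = inhibition of the reporter signal at or above 50%; inactive = inhibition below 50%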). Conditions: HEK293-TLR3 RL24 IRF3 luciferase reporter, at 10 µM, stronger effect = higher value.

Voltage-gated potassium channel subunit beta-2 (Rattus norvegicus), sequence (P62483 whole entry, looked up): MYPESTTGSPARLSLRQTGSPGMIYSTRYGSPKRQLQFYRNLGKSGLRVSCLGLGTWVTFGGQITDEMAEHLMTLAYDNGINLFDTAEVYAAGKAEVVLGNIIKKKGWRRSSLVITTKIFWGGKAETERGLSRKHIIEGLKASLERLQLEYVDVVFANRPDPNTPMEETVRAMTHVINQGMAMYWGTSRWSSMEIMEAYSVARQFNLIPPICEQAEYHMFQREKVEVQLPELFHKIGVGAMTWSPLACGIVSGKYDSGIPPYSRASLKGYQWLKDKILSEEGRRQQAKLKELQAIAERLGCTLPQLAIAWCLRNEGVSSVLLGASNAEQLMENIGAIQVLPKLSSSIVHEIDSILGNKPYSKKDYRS
Muscarinic acetylcholine receptor M4 (Homo sapiens), sequence (P08173 whole entry, looked up): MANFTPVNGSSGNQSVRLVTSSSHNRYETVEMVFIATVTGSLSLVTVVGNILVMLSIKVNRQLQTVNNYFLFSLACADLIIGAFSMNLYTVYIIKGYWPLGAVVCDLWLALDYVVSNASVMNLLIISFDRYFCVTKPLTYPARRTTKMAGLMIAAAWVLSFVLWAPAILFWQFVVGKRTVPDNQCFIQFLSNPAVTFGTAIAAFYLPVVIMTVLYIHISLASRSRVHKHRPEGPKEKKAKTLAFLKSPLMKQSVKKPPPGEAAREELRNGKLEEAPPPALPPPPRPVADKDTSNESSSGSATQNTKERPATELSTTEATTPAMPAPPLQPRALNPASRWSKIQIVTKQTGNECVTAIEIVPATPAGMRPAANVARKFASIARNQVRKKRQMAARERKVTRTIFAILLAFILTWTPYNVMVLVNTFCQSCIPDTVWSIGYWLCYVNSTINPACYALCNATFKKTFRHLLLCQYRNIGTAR

For the molecule `COCn1c(COc2ccccc2)nc2ccccc21`, the cell count in experiment [1] was 478. The inhibition in experiment [1] is 9.6% (inactive); in experiment [3], 29% (inactive); in experiment [7], -20.6% (inactive); in experiment [8], -112% (inactive). Also, the inhibition of aggregation in experiment [2] was -10.6% (inactive). Besides, the nuclei count turned out to be 114% in experiment [2] and 123% in experiment [3]. For the same molecule, the fluorescence slope in experiment [4] is -0.248 (inactive); in experiment [6] it was 0.00599 (inactive). The NADPH fluorescence slope in experiment [5] is -1.5e-05 (inactive).

In the case of `CCSc1nnc(NC(=O)CSc2ncccn2)s1`, in experiment [1], the cell count came to 278. Further, the inhibition in experiment [1] was 0.5% (inactive); in experiment [3], -42.2% (inactive); in experiment [7] it was -9.35% (inactive); in experiment [8] it was 4% (inactive). In addition, the inhibition of aggregation in experiment [2] was -3% (inactive). The nuclei count was found to be 105% in experiment [2] and 111% in experiment [3]. Further, the results for the fluorescence slope in experiment [4] and in experiment [6] were -0.529 (inactive) and 0.00524 (inactive), respectively. The NADPH fluorescence slope in experiment [5] is -4.9e-05 (inactive).

In the case of `O=C(CSc1nnc(Cn2cnc3ccccc32)o1)c1ccccc1`, the cell count in experiment [1] was determined as 672. The inhibition was 3% (inactive) in experiment [1], 82.5% (inactive) in experiment [3], 7.52% (inactive) in experiment [7] and -3.02% (inactive) in experiment [8]. In experiment [2], the inhibition of aggregation was -1.5% (inactive). For the same molecule, the results for the nuclei count in experiment [2] and in experiment [3] were 92.9% and 52%, respectively. Also, the fluorescence slope in experiment [4] was -0.464 (inactive); in experiment [6], 0.00662 (inactive). In experiment [5], the NADPH fluorescence slope is -3.7e-05 (inactive).

As for `Cc1ccc(S(=O)(=O)N(CC(=O)N2CCC(C(N)=O)CC2)c2cccc(C(F)(F)F)c2)cc1`, the cell count in experiment [1] was 327. Moreover, the inhibition in experiment [1] is 1% (inactive); in experiment [3] it was -15.7% (inactive); in experiment [7] it was 25.2% (inactive); in experiment [8], 25.1% (inactive). In addition, the inhibition of aggregation in experiment [2] is -0.2% (inactive). The figures for the nuclei count in experiment [2] and in experiment [3] were 112% and 114%, respectively. The figures for the fluorescence slope in experiment [4] and in experiment [6] were -0.556 (inactive) and 0.00443 (inactive), respectively. Moreover, in experiment [5], the NADPH fluorescence slope is 5.5e-06 (inactive).

`Cc1nnc(C)c2c(C)n(-c3ccc(Br)cc3)c(C)c12`: the cell count in experiment [1] amounted to 305. Besides, the inhibition is 2.5% (inactive) in experiment [1], -47.7% (inactive) in experiment [3], 18% (inactive) in experiment [7] and 27.9% (inactive) in experiment [8]. Also, in experiment [2], the inhibition of aggregation was -3.9% (inactive). The nuclei count in experiment [2] is 104%; in experiment [3] it was 111%. Also, the fluorescence slope in experiment [4] was -0.497 (inactive); in experiment [6], 0.00472 (inactive). For the same molecule, the NADPH fluorescence slope in experiment [5] is -4.6e-05 (inactive).

`CC(C)OC(=O)CSc1nnnn1-c1ccc2c(c1)OCCO2`: in experiment [1], the cell count stood at 294. For the same molecule, the inhibition is -9.9% (inactive) in experiment [1], -0.1% (inactive) in experiment [3], -0.252% (inactive) in experiment [7] and -97.9% (inactive) in experiment [8]. Also, in experiment [2], the inhibition of aggregation is -2.7% (inactive). Moreover, the nuclei count in experiment [2] came to 111%; in experiment [3] it was 118%. Further, the fluorescence slope in experiment [4] is -0.228 (inactive); in experiment [6], 0.00598 (inactive). For the same molecule, the NADPH fluorescence slope in experiment [5] was -3.6e-05 (inactive).

`COC(=O)c1ccccc1NC(=O)CSc1nnnn1C1CCCCC1`: the cell count in experiment [1] was determined as 309. Besides, the inhibition is -3.7% (inactive) in experiment [1], -39.4% (inactive) in experiment [3], 3.68% (inactive) in experiment [7] and 20.1% (inactive) in experiment [8]. Also, the inhibition of aggregation in experiment [2] is -19.4% (inactive). In addition, the nuclei count in experiment [2] was 108%; in experiment [3] it was 81.2%. The values for the fluorescence slope in experiment [4] and in experiment [6] were -0.545 (inactive) and 0.00503 (inactive), respectively. Further, in experiment [5], the NADPH fluorescence slope was -3.8e-05 (inactive).

Take `COc1ccc(N2C(=O)CC(N3CCN(S(=O)(=O)c4c(F)cccc4F)CC3)C2=O)cc1OC` (centres undefined): the cell count in experiment [1] is 418. Also, the inhibition in experiment [1] is -6.6% (inactive); in experiment [3] it was -20.1% (inactive); in experiment [7], 9.5% (inactive); in experiment [8], 12.6% (inactive). Besides, the inhibition of aggregation in experiment [2] is 1% (inactive). The results for the nuclei count in experiment [2] and in experiment [3] were 99.7% and 112%, respectively. The fluorescence slope in experiment [4] is -0.572 (inactive); in experiment [6] it was 0.00422 (inactive). Besides, the NADPH fluorescence slope in experiment [5] is -1.2e-05 (inactive).

Take `O=C(Cn1cnc2sc(-c3ccccc3)cc2c1=O)N1CCOCC1`: the cell count in experiment [1] was 353. Besides, the inhibition in experiment [1] was 6.9% (inactive); in experiment [3] it was -123% (inactive); in experiment [7], 6.22% (inactive); in experiment [8], -5.03% (inactive). In experiment [2], the inhibition of aggregation is 15.6% (inactive). Further, the nuclei count in experiment [2] is 98.1%; in experiment [3] it was 114%. In addition, the fluorescence slope was -0.445 (inactive) in experiment [4] and 0.00489 (inactive) in experiment [6]. The NADPH fluorescence slope in experiment [5] is -4.1e-05 (inactive).

As for `C=CCn1c(SCc2ccc3nonc3c2)nnc1-c1cccs1`, the cell count in experiment [1] was 644. Further, the inhibition in experiment [1] is -14% (inactive); in experiment [3], 13.9% (inactive); in experiment [7] it was 15% (inactive); in experiment [8], 17.7% (inactive). The inhibition of aggregation in experiment [2] was 3.4% (inactive). In addition, the results for the nuclei count in experiment [2] and in experiment [3] were 91.6% and 92.9%, respectively. For the same molecule, the fluorescence slope in experiment [4] was -0.384 (inactive); in experiment [6], 0.00442 (inactive). Also, in experiment [5], the NADPH fluorescence slope is 4.9e-05 (inactive).

With `O=C(CN1CCN(C(=O)c2ccccc2)CC1)Nc1ncc(Br)cc1Br`, the cell count in experiment [1] was 622. The inhibition in experiment [1] is 7.6% (inactive); in experiment [3] it was 2.6% (inactive); in experiment [7], -7.57% (inactive); in experiment [8], 5.71% (inactive). The inhibition of aggregation in experiment [2] was -6.8% (inactive). The nuclei count in experiment [2] came out at 95.9%; in experiment [3] it was 99.9%. In addition, the results for the fluorescence slope in experiment [4] and in experiment [6] were -0.45 (inactive) and 0.00598 (inactive), respectively. Also, the NADPH fluorescence slope in experiment [5] is 3.1e-05 (inactive).

Consider `C=C(C)c1cccc(C(C)(C)NC(=O)Nc2ncccn2)c1`, for which, in experiment [1], the cell count was determined as 472. Further, the inhibition in experiment [1] was -4.3% (inactive); in experiment [3], -0.4% (inactive); in experiment [7], -42.4% (inactive); in experiment [8], 98.6% (active). For the same molecule, the inhibition of aggregation in experiment [2] is 1.6% (inactive). Also, the results for the nuclei count in experiment [2] and in experiment [3] were 106% and 99.6%, respectively. Moreover, the fluorescence slope in experiment [4] was -0.601 (inactive); in experiment [6] it was 0.00622 (inactive). The NADPH fluorescence slope in experiment [5] was -1.1e-05 (inactive).

For the molecule `c1cncc(-c2nnc(-c3ccco3)o2)c1`, the cell count in experiment [1] amounted to 383. Further, the inhibition in experiment [1] was -1.1% (inactive); in experiment [3], 3.9% (inactive); in experiment [7], -1.51% (inactive); in experiment [8], -11.7% (inactive). Besides, the inhibition of aggregation in experiment [2] was -27% (inactive). In addition, the figures for the nuclei count in experiment [2] and in experiment [3] were 116% and 95.6%, respectively. In addition, the results for the fluorescence slope in experiment [4] and in experiment [6] were -0.532 (inactive) and 0.00567 (inactive), respectively. Also, the NADPH fluorescence slope in experiment [5] was -1.2e-05 (inactive).

As to `N#Cc1c(NC(=O)CSc2nc(N)cc(=O)[nH]2)sc2c1CCCCCC2`, the cell count in experiment [1] was 728. Moreover, the inhibition was -14% (inactive) in experiment [1], -105% (inactive) in experiment [3], -11.2% (inactive) in experiment [7] and -48.5% (inactive) in experiment [8]. Also, the inhibition of aggregation in experiment [2] is -2% (inactive). In addition, the nuclei count came out at 115% in experiment [2] and 122% in experiment [3]. Further, the fluorescence slope is -0.578 (inactive) in experiment [4] and 0.00398 (inactive) in experiment [6]. The NADPH fluorescence slope in experiment [5] is -3.4e-05 (inactive).

In general, inhibition refers to the change of the read-out against control, counted positive when it falls.
